Changes are numbered by the printed parent chain. Active and inactive are the calls of the source.
Experiments:
[1] = Inhibition of alpha-glucosidase
[2] = tested on: T1, Lysosomal acid glucosylceramidase (Homo sapiens), P04062 [N409S]; experiment: Activity at recombinant Gcase N370S mutant in human spleen homogenates assessed as hydrolysis of 4-MU-beta-D-glucose at 50 uM; type: tissue-based
T1 sequence (whole entry): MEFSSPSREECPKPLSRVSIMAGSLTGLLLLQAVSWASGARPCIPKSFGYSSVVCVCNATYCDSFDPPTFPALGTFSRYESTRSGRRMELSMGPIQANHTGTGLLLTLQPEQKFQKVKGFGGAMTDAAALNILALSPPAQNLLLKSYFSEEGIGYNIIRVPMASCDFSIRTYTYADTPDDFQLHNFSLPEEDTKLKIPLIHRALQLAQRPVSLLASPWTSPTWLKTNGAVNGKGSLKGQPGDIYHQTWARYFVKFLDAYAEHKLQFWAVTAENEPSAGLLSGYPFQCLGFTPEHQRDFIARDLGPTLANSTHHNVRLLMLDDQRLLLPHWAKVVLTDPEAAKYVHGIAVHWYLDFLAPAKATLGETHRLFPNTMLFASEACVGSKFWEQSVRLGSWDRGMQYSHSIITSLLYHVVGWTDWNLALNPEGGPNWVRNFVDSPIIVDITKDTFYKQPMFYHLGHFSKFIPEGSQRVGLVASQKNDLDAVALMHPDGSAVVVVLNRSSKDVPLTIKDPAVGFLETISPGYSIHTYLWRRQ
In short: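 Enzyme source: human spleen homogenate, 27 μg/well, in 50 mM citric acid/K2PO4 buffer pH 5 with 0.01% Tween20. Compound pin-transferred and preincubated 5 min at room temperature. Substrate 4MU-β-glc at 1 mM final, 45 min at 37 °C. Stopped with 1 M NaOH/1 M glycine pH 10. Fluorescence read at 365 nm excitation, 440 nm emission.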

[3] = Inhibition of alpha-galactosidase
[4] = target: T2, Lysosomal acid glucosylceramidase (Homo sapiens) (UniProt P04062)
T2 sequence (whole entry): T1 sequence (whole entry) with S409N

[5] = target: T2, Lysosomal acid glucosylceramidase (Homo sapiens); remark: listed apart in the source
[6] = target: T2, Lysosomal acid glucosylceramidase (Homo sapiens); remark: listed apart in the source
[7] = target: T2, Lysosomal acid glucosylceramidase (Homo sapiens); remark: listed apart in the source
[8] = target: T2, Lysosomal acid glucosylceramidase (Homo sapiens); remark: listed apart in the source
[9] = target: T2, Lysosomal acid glucosylceramidase (Homo sapiens); remark: listed apart in the source
[10] = target: T2, Lysosomal acid glucosylceramidase (Homo sapiens); remark: listed apart in the source

Cc1ccc(S(=O)(=O)N2CCN(c3nc(C#N)nc4ccccc34)CC2)cc1
Activity [1]: inactive
Activity [2]: inactive
Activity [3]: inactive

O=S(=O)(c1ccccc1)N1CCN(c2nccc(-c3cccs3)n2)CC1
Activity [1]: inactive
Activity [2]: inactive
Activity [3]: inactive

Cc1ccc(S(=O)(=O)N2CCC(c3nc(-c4cccs4)nc4ccccc34)CC2)cc1
Activity [1]: inactive
Activity [2]: inactive
Activity [3]: inactive

CCCN1CCN(c2nc(-c3cccs3)nc3ccccc23)CC1
Activity [1]: inactive
Activity [2]: inactive
Activity [3]: inactive

Cc1ccc(S(=O)(=O)N2CCN(c3nc(-c4cccs4)nc4c3ncn4COC(=O)C(C)(C)C)CC2)cc1
Activity [1]: inactive
Activity [2]: inactive
Activity [3]: inactive

Cc1ccc(S(=O)(=O)N2CCN(c3nc(-c4cccs4)cc4ccccc34)CC2)cc1
Activity [1]: inactive
Activity [2]: inactive
Activity [3]: inactive

Cc1ccc(S(=O)(=O)N2CCN(c3nc(-c4cccs4)nc4[nH]cnc34)CC2)cc1
Activity [1]: inactive
Activity [2]: inactive
Activity [3]: inactive

O=S(=O)(c1ccc(F)cc1)N1CCN(c2nc(-c3ccccc3)nc3cc(Cl)ccc23)CC1
Activity [1]: inactive
Activity [2]: inactive
Activity [3]: inactive

O=S(=O)(c1ccc(Cl)cc1)N1CCN(c2nc(-c3ccc(Cl)cc3)nc3ccccc23)CC1
Activity [1]: inactive
Activity [2]: inactive
Activity [3]: inactive

Cc1ccc(S(=O)(=O)N2CCN(c3nc(-c4ccc(F)cc4)nc4cc(Cl)ccc34)CC2)cc1
Activity [1]: inactive
Activity [2]: inactive
Activity [3]: inactive

CN1CCN(c2nc(-c3cccs3)nc3ccccc23)CC1
Activity [1]: inactive
Activity [2]: inactive
Activity [3]: inactive

O=S(=O)(c1ccc(Cl)cc1)N1CCN(c2nc(-c3cccc(Br)c3)nc3ccccc23)CC1
Activity [1]: inactive
Activity [2]: inactive
Activity [3]: inactive

Cc1ccc(-c2nc(N3CCN(S(=O)(=O)c4ccc(F)cc4)CC3)c3ccc(Cl)cc3n2)cc1
Activity [1]: inactive
Activity [2]: inactive
Activity [3]: inactive

O=S(=O)(c1ccc(Cl)cc1)N1CCN(c2nc(-c3ccc(F)cc3)nc3cc(Cl)ccc23)CC1
Activity [1]: inactive
Activity [2]: inactive
Activity [3]: inactive

CCN1CCN(c2nc(-c3cccs3)nc3ccccc23)CC1
Activity [1]: inactive
Activity [2]: inactive
Activity [3]: inactive

O=S(=O)(c1ccc(F)cc1)N1CCN(c2nc(-c3cccs3)nc3cc(Cl)ccc23)CC1
Activity [1]: inactive
Activity [2]: inactive
Activity [3]: inactive

O=S(=O)(c1ccc(F)cc1)N1CCN(c2nc(-c3cccc(Br)c3)nc3ccccc23)CC1
Activity [1]: inactive
Activity [2]: inactive
Activity [3]: inactive

Cc1ccc(S(=O)(=O)N2CCN(c3nc(-c4ncccn4)nc4ccccc34)CC2)cc1
Activity [1]: inactive
Activity [2]: inactive
Activity [3]: inactive

O=S(=O)(c1ccccc1C(F)(F)F)N1CCN(c2nc(-c3ccccc3)nc3ccccc23)CC1
Activity [1]: inactive
Activity [3]: inactive

NS(=O)(=O)c1ccc(S(=O)(=O)N2CCN(c3nc(-c4ccccc4)nc4ccccc34)CC2)cc1
Activity [1]: inactive
Activity [3]: inactive

O=S(=O)(c1cc(Cl)cc(Cl)c1)N1CCN(c2nc(-c3cccs3)nc3ccccc23)CC1
Activity [1]: inactive
Activity [3]: inactive

N#Cc1ccc(S(=O)(=O)N2CCN(c3nc(-c4cccs4)nc4ccccc34)CC2)cc1
Activity [1]: inactive
Activity [3]: inactive

Cc1ccc(S(=O)(=O)N(C)CCN(C)c2nc(-c3cccs3)nc3ccccc23)cc1
Activity [1]: inactive
Activity [3]: inactive

O=[N+]([O-])c1ccccc1S(=O)(=O)N1CCN(c2nc(-c3cccs3)nc3ccccc23)CC1
Activity [1]: inactive
Activity [3]: inactive

Cc1ccc(S(=O)(=O)N2CCN(c3nc(-c4cscn4)nc4ccccc34)CC2)cc1
Activity [1]: inactive
Activity [3]: inactive

O=S(=O)(c1ccccc1)N1CCN(c2nc(-c3cccs3)nc3ccccc23)CC1
Activity [1]: inactive
Activity [3]: inactive

O=S(=O)(c1ccc(F)cc1)N1CCN(c2nc(-c3ccc(F)cc3)nc3cc(Cl)ccc23)CC1
Activity [1]: inactive
Activity [2]: inactive
Activity [3]: inactive

CCOC(=O)c1ccc(S(=O)(=O)N2CCN(c3nc(-c4cccs4)nc4ccccc34)CC2)cc1
Activity [1]: inactive
Activity [3]: inactive

O=C(c1ccc2c(c1)OCCO2)N1CCN(c2nc(-c3cccs3)nc3ccccc23)CC1
Activity [1]: inactive
Activity [3]: inactive

Cc1ccc(S(=O)(=O)C2CCN(c3nc(-c4cccs4)nc4ccccc34)CC2)cc1
Activity [1]: inactive
Activity [3]: inactive

Cc1ccc(S(=O)(=O)N2CCN(c3nc(C(N)=O)nc4ccccc34)CC2)cc1
Activity [1]: inactive
Activity [2]: inactive
Activity [3]: inactive

O=S(=O)(c1ccccc1)N1CCN(c2nc(-c3ccc(F)cc3)nc3cc(Cl)ccc23)CC1
Activity [1]: inactive
Activity [2]: inactive
Activity [3]: inactive

CCOc1ccc(S(=O)(=O)N2CCN(c3nc(-c4ccccc4)nc4ccccc34)CC2)cc1
Activity [1]: inactive
Activity [3]: inactive

c1csc(-c2nc(N3CCN(Cc4ccc5c(c4)OCCO5)CC3)c3ccccc3n2)c1
Activity [1]: inactive
Activity [3]: inactive

Oc1ccc(N2CCN(c3nc(-c4cccs4)nc4ccccc34)CC2)cc1
Activity [1]: inactive
Activity [3]: inactive

CS(=O)(=O)N1CCN(c2nc(-c3cccs3)nc3ccccc23)CC1
Activity [1]: inactive
Activity [3]: inactive

Cc1ccc(S(=O)(=O)N2CCN(c3ccnc(-c4cccs4)n3)CC2)cc1
Activity [1]: inactive
Activity [3]: inactive

O=S(=O)(c1ccc(C(F)(F)F)cc1)N1CCN(c2nc(-c3cccs3)nc3cc(Cl)ccc23)CC1
Activity [1]: inactive
Activity [2]: inactive
Activity [3]: inactive

O=S(=O)(c1ccccc1C(F)(F)F)N1CCN(c2nc(-c3cccs3)nc3ccccc23)CC1
Activity [1]: inactive
Activity [3]: inactive

Cc1ccc(S(=O)(=O)N2CCN(c3nc(-c4cncnc4)nc4ccccc34)CC2)cc1
Activity [1]: inactive
Activity [2]: inactive
Activity [3]: inactive

Cc1ccc(S(=O)(=O)N2CCN(c3nc(-c4cccs4)nc4ccccc34)CC2)cc1
ΔTm [4]: 0.84 °C
ΔTm [5]: 9.89 °C
ΔTm [6]: 11 °C
ΔTm [7]: -0.09 °C
Activity [1]: inactive
Activity [3]: inactive
ΔTm [8]: 5.18 °C
ΔTm [9]: 0.03 °C
ΔTm [10]: -1.4 °C
